Measured values reported in ChEMBL document CHEMBL1152411, “Antiplasmodial isoflavanones from the roots of Sophora mollis” (J Nat Prod, 2009).

Experiments:
Plasmodium falciparum = test: Antiplasmodial activity against chloroquine-sensitive Plasmodium falciparum D10; assay type: functional, organism-based
In short: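 Asexual erythrocytic-stage P. falciparum kept in continuous in vitro culture (Trager–Jensen). Activity measured by the parasite lactate dehydrogenase assay, with chloroquine diphosphate as reference drug.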

[1] = Selectivity index, ratio of IC50 for CHO cells to IC50 for chloroquine-sensitive Plasmodium falciparum D10; assay type: toxicity, cell-based; settings: hamster; read-out: Ratio IC50
CHO = test: Cytotoxicity against CHO cells by MTT assay; assay type: cell-based, Cricetulus griseus
In short: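 Chinese hamster ovary (CHO) cells; growth and survival measured by MTT assay. Samples run in triplicate on one occasion, with emetine dihydrochloride as reference drug.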

[2] = Plasmodium falciparum, D10, read-out: IC50
[3] = Cricetulus griseus, CHO, read-out: IC50

COc1cc(O)c2c(c1CC=C(C)C)OC[C@@](O)(c1ccc(O)c(CC=C(C)C)c1OC)C2=O [SOPHONOROL F]
IC50 (Plasmodium falciparum; [2]): 41 µM
selectivity ratio [1]: 3

CC[C@H]1CN2CCc3cc(OC)c(OC)cc3[C@@H]2C[C@@H]1C[C@H]1NCCc2cc(OC)c(OC)cc21 [EMETINE]
IC50 (CHO; [3]): 0.12 µM

COc1ccc([C@]2(O)COc3c(CC=C(C)C)c(O)cc(O)c3C2=O)c(OC)c1CC=C(C)C [SOPHONOROL E]
IC50 (Plasmodium falciparum; [2]): 12.8 µM
IC50 (CHO; [3]): 169 µM
selectivity ratio [1]: 13

COc1c(O)cc([C@]2(O)COc3cc(O)cc(O)c3C2=O)c(OC)c1CC=C(C)C [SOPHONOROL D]
IC50 (Plasmodium falciparum; [2]): 106 µM
IC50 (CHO; [3]): 172 µM
selectivity ratio [1]: 2

COc1c(C2(O)COc3cc(O)cc(O)c3C2=O)ccc2c1C=CC(C)(C)O2 (stereo not given) [SOPHORONOL]
IC50 (Plasmodium falciparum; [2]): 114 µM
IC50 (CHO; [3]): 223 µM
selectivity ratio [1]: 2

COc1cc2ccc(=O)oc2cc1O [SCOPOLETIN]
IC50 (Plasmodium falciparum; [2]): 494 µM
IC50 (CHO; cho): Not Active

COc1c([C@]2(O)COc3cc(O)cc(O)c3C2=O)ccc2c1C=CC(C)(CO)O2 (stereo not given in full) [SOPHORONOL B]
IC50 (Plasmodium falciparum): Not Active
IC50 (CHO; cho): Not Active

Oc1ccc2c(c1)OC[C@@H]1c3cc4c(cc3O[C@H]21)OCO4 [(+)-MAACKIAIN]
IC50 (Plasmodium falciparum; [2]): 177 µM
IC50 (CHO; cho): Not Active

CC1(C)C=Cc2c(ccc([C@]3(O)COc4cc(O)cc(O)c4C3=O)c2O)O1 [SOPHORONOL A]
IC50 (Plasmodium falciparum): Not Active
IC50 (CHO; cho): Not Active

O=C(/C=C/c1ccc(O)cc1)c1ccc(O)cc1O [ISOLIQUIRITIGENIN]
IC50 (Plasmodium falciparum; [2]): 32 µM
IC50 (CHO; [3]): 45.9 µM
selectivity ratio [1]: 1

O=c1c(-c2ccc(O)cc2)coc2c(O)c(O)ccc12
IC50 (Plasmodium falciparum; [2]): 17.8 µM
IC50 (CHO; cho): Not Active

O=c1cc(-c2ccc(O)c(O)c2)oc2cc(O)ccc12
IC50 (Plasmodium falciparum; [2]): 19.3 µM
IC50 (CHO; [3]): 49.3 µM
selectivity ratio [1]: 3

COc1c([C@]2(O)COc3c4c(cc(O)c3C2=O)OC(C)(C)CC4)ccc2c1CCC(C)(C)O2 [SOPHONOROL C]
IC50 (Plasmodium falciparum; [2]): 12.9 µM
IC50 (CHO; cho): Not Active
